In brackets after ≈: the same amount, converted by molar mass.
What was measured:
Pseudomonas aeruginosa = experiment: Antibacterial activity against Pseudomonas aeruginosa PCM 2562 after 20 hrs by microbroth dilution method; type: functional; settings: PCM 2562, 20 h
Outline: (§1)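 MIC by broth microdilution in Mueller–Hinton broth. Strains were pre-grown 24h at 37 °C with shaking at 180 rpm. Inoculum was 5x10^5 CFU/ml, exposed 20 h at 37 °C to compound (0.001 – 5 mg/ml, DMSO solvent). MIC was the lowest concentration inhibiting observable growth. Tetracycline served as reference. Triplicate.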

Salmonella bongori = experiment: Antibacterial activity against Salmonella bongori PCM 2552 after 20 hrs by microbroth dilution method; type: functional; settings: PCM 2552, 20 h; outline: as §1
Escherichia coli = experiment: Antibacterial activity against Escherichia coli ATCC 8739 after 20 hrs by microbroth dilution method; type: functional; settings: ATCC 8739, 20 h; outline: as §1
Staphylococcus aureus [1] = experiment: Antibacterial activity against Staphylococcus aureus ATCC 6538 after 20 hrs by microbroth dilution method; type: functional; settings: ATCC 6538, 20 h; outline: as §1
Enterobacter cloacae = experiment: Antibacterial activity against Enterobacter cloacae PCM 2569 after 20 hrs by microbroth dilution method; type: functional; settings: PCM 2569, 20 h; outline: as §1
Klebsiella pneumoniae = experiment: Antibacterial activity against Klebsiella pneumoniae PCM1 after 20 hrs by microbroth dilution method; type: functional; settings: PCM1, 20 h; outline: as §1
[2] = Hemolytic activity in human erythrocytes at 1 to 250 ug/mL incubated for 1 hr; type: ADME, cell-based, Erythrocyte; settings: read-out: Activity
Outline: (§2)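 Human blood was collected into citrate dextrose anticoagulant. Erythrocytes were spun at 500×g for 10 min at 4 °C, then washed in PBS (10 mM phosphate, pH 7.5; 150 mM NaCl) until the supernatant was clear, and resuspended at 2%. 450 µl of suspension was mixed with compound in 50 µl DMSO (1 - 250 µg/ml), incubated 1h at 37 °C, spun at 5000×g for 10 min, and supernatant A415 was read. Controls: tetracycline and chloramphenicol negative, Triton X-100 (1%) positive.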

[3] = Hemolytic activity in human erythrocytes at 60 ug/mL incubated for 1 hr; type: ADME, cell-based, Erythrocyte; settings: read-out: Activity; outline: as §2
Enterococcus faecalis = experiment: Antibacterial activity against Enterococcus faecalis PCM 2673 after 20 hrs by microbroth dilution method; type: functional; settings: PCM 2673, 20 h; outline: as §1
Proteus vulgaris = experiment: Antibacterial activity against Proteus vulgaris PCM 2668 after 20 hrs by microbroth dilution method; type: functional; settings: PCM 2668, 20 h; outline: as §1
Staphylococcus aureus [4] = experiment: Antibacterial activity against Staphylococcus aureus CDC587 assessed as reduction in CFU/ml by <3 logs after 24 hrs; type: functional; settings: CDC587, 24 h
Staphylococcus aureus [5] = experiment: Antibacterial activity against Staphylococcus aureus LAC assessed as reduction in CFU/ml by <3 logs after 24 hrs; type: functional
Staphylococcus aureus [6] = experiment: Antibacterial activity against Staphylococcus aureus MW2 assessed as reduction in CFU/ml by <3 logs after 24 hrs; type: functional; settings: MW2, 24 h
Staphylococcus aureus [7] = experiment: Antibacterial activity against Staphylococcus aureus MNPE assessed as reduction in CFU/ml by <3 logs after 24 hrs; type: functional
[8] = Hemolytic activity in human blood cells at 5 ug/mL after 48 hrs by photometric method; type: ADME, cell-based, Erythrocyte; settings: read-out: Activity
Staphylococcus aureus [9] = experiment: Antibacterial activity against Staphylococcus aureus MN8 assessed as reduction in CFU/ml by <3 logs after 24 hrs; type: functional; settings: MN8, 24 h

SMILES | MIC (Pseudomonas aeruginosa) [µg/mL] | MIC (Salmonella bongori) [µg/mL] | MIC (Escherichia coli) [µg/mL] | MIC (Staphylococcus aureus [1]) [µg/mL] | MIC (Enterobacter cloacae) [µg/mL] | MIC (Klebsiella pneumoniae) [µg/mL] | MIC (Enterococcus faecalis) [µg/mL] | MIC (Proteus vulgaris) [µg/mL] | MIC (Staphylococcus aureus [4]) [µg/mL] | MIC (Staphylococcus aureus [5]) [µg/mL] | MIC (Staphylococcus aureus [6]) [µg/mL] | MIC (Staphylococcus aureus [7]) [µg/mL] | MIC (Staphylococcus aureus [9]) [µg/mL] | hemolysis at 1 h [2] [%] | hemolysis at 1 h, 60 ug/mL [3] [%] | hemolysis at 48 h, 5 ug/mL [8] [%]
Cc1cc(N(C)C)ccc1C1=CC(=O)c2ccccc2C1=O | 250 (≈ 858 µM) | 250 (≈ 858 µM) | 250 (≈ 858 µM) | 7.8 (≈ 26.8 µM) | 250 (≈ 858 µM) | 250 (≈ 858 µM) | – | – | – | – | – | – | – | ≤ 2 | 2 | –
CN(C)c1ccc(C2=CC(=O)c3ccccc3C2=O)cc1 | 250 (≈ 901 µM) | 125 (≈ 451 µM) | 125 (≈ 451 µM) | 125 (≈ 451 µM) | 250 (≈ 901 µM) | 62.5 (≈ 225 µM) | – | 250 (≈ 901 µM) | – | – | – | – | – | – | – | –
COc1cc(N(C)C)ccc1C1=CC(=O)c2ccccc2C1=O | 250 (≈ 813 µM) | 250 (≈ 813 µM) | 250 (≈ 813 µM) | 7.8 (≈ 25.4 µM) | 250 (≈ 813 µM) | 250 (≈ 813 µM) | – | – | – | – | – | – | – | – | – | –
COc1ccc(C2=CC(=O)c3ccccc3C2=O)c(OC)c1 | 250 (≈ 849 µM) | 250 (≈ 849 µM) | 250 (≈ 849 µM) | 15.6 (≈ 53 µM) | 250 (≈ 849 µM) | 250 (≈ 849 µM) | – | – | – | – | – | – | – | ≤ 2 | – | –
O=C1C=C(c2ccc(N(Cc3ccccc3)Cc3ccccc3)cc2)C(=O)c2ccccc21 | 250 (≈ 582 µM) | 250 (≈ 582 µM) | 250 (≈ 582 µM) | 250 (≈ 582 µM) | 250 (≈ 582 µM) | 250 (≈ 582 µM) | 250 (≈ 582 µM) | – | – | – | – | – | – | – | – | –
O=C1C=C(N[C@@H](Cc2c[nH]c3ccccc23)C(=O)O)C(=O)c2ccccc21 | 500 (≈ 1390 µM) | 500 (≈ 1390 µM) | 500 (≈ 1390 µM) | 62.5 (≈ 173 µM) | 500 (≈ 1390 µM) | 500 (≈ 1390 µM) | 500 (≈ 1390 µM) | 500 (≈ 1390 µM) | – | – | – | – | – | – | – | –
Cc1ccc(C2=CC(=O)c3ccccc3C2=O)cc1C | 500 (≈ 1910 µM) | 500 (≈ 1910 µM) | 500 (≈ 1910 µM) | 500 (≈ 1910 µM) | 500 (≈ 1910 µM) | 500 (≈ 1910 µM) | – | 500 (≈ 1910 µM) | – | – | – | – | – | – | – | –
O=C1C=C(N[C@@H](C(=O)O)c2ccccc2)C(=O)c2ccccc21 | 500 (≈ 1630 µM) | 500 (≈ 1630 µM) | 500 (≈ 1630 µM) | 250 (≈ 814 µM) | 500 (≈ 1630 µM) | 500 (≈ 1630 µM) | 500 (≈ 1630 µM) | – | – | – | – | – | – | – | – | –
O=C1C=C(N2CCC[C@H]2C(=O)O)C(=O)c2ccccc21 | 250 (≈ 922 µM) | 250 (≈ 922 µM) | 250 (≈ 922 µM) | 31.2 (≈ 115 µM) | 250 (≈ 922 µM) | 250 (≈ 922 µM) | 250 (≈ 922 µM) | 500 (≈ 1840 µM) | – | – | – | – | – | – | – | –
Cc1cc(C)c(C2=CC(=O)c3ccccc3C2=O)c(C)c1 | 500 (≈ 1810 µM) | 500 (≈ 1810 µM) | 500 (≈ 1810 µM) | 15.6 (≈ 56.5 µM) | 500 (≈ 1810 µM) | 500 (≈ 1810 µM) | – | 500 (≈ 1810 µM) | – | – | – | – | – | – | – | –
O=C1C=C(Nc2ccccc2)C(=O)c2ccccc21 | 250 (≈ 1000 µM) | 250 (≈ 1000 µM) | 250 (≈ 1000 µM) | 62.5 (≈ 251 µM) | 250 (≈ 1000 µM) | 250 (≈ 1000 µM) | – | – | – | – | – | – | – | – | – | –
CC1=CC(=O)c2ccccc2C1=O [MENADIONE] | – | – | – | – | – | – | – | – | 3 (≈ 17.4 µM) | 3 (≈ 17.4 µM) | 3 (≈ 17.4 µM) | 3 (≈ 17.4 µM) | 3 (≈ 17.4 µM) | – | – | 3.5
O=C1C=CC(=O)c2ccccc21 [NAPHTHOQUINONE] | 125 (≈ 790 µM) | 125 (≈ 790 µM) | 125 (≈ 790 µM) | 31.2 (≈ 197 µM) | 250 (≈ 1580 µM) | 250 (≈ 1580 µM) | 125 (≈ 790 µM) | – | – | – | – | – | – | – | – | –
CN(C)[C@@H]1C(O)=C(C(N)=O)C(=O)[C@@]2(O)C(O)=C3C(=O)c4c(O)cccc4[C@@](C)(O)[C@H]3C[C@@H]12 [TETRACYCLINE] | 15.6 (≈ 35.1 µM) | 3.9 (≈ 8.78 µM) | 0.5 (≈ 1.13 µM) | 7.8 (≈ 17.6 µM) | 7.8 (≈ 17.6 µM) | 15.6 (≈ 35.1 µM) | 31.2 (≈ 70.2 µM) | 7.8 (≈ 17.6 µM) | – | – | – | – | – | – | – | –

Second part, led by results:

MIC (Pseudomonas aeruginosa) [µg/mL] | MIC (Salmonella bongori) [µg/mL] | MIC (Escherichia coli) [µg/mL] | MIC (Staphylococcus aureus [1]) [µg/mL] | MIC (Enterobacter cloacae) [µg/mL] | MIC (Klebsiella pneumoniae) [µg/mL] | MIC (Enterococcus faecalis) [µg/mL] | MIC (Proteus vulgaris) [µg/mL] | MIC (Staphylococcus aureus [4]) [µg/mL] | MIC (Staphylococcus aureus [5]) [µg/mL] | MIC (Staphylococcus aureus [6]) [µg/mL] | MIC (Staphylococcus aureus [7]) [µg/mL] | MIC (Staphylococcus aureus [9]) [µg/mL] | SMILES | hemolysis at 1 h [2] [%] | hemolysis at 1 h, 60 ug/mL [3] [%] | hemolysis at 48 h, 5 ug/mL [8] [%]
250 (≈ 1070 µM) | 250 (≈ 1070 µM) | – | – | – | – | – | – | – | – | – | – | – | O=C1C=C(c2ccccc2)C(=O)c2ccccc21 | – | – | –
250 (≈ 771 µM) | 250 (≈ 771 µM) | 250 (≈ 771 µM) | 250 (≈ 771 µM) | 250 (≈ 771 µM) | 250 (≈ 771 µM) | – | – | – | – | – | – | – | COc1cc(OC)c(C2=CC(=O)c3ccccc3C2=O)c(OC)c1 | – | – | –
250 (≈ 778 µM) | 250 (≈ 778 µM) | 250 (≈ 778 µM) | 15.6 (≈ 48.5 µM) | 250 (≈ 778 µM) | 250 (≈ 778 µM) | – | – | – | – | – | – | – | COc1cc(NC(C)=O)ccc1C1=CC(=O)c2ccccc2C1=O | ≤ 2 | – | –
500 (≈ 1930 µM) | 500 (≈ 1930 µM) | 250 (≈ 964 µM) | 62.5 (≈ 241 µM) | 500 (≈ 1930 µM) | 500 (≈ 1930 µM) | 250 (≈ 964 µM) | 500 (≈ 1930 µM) | – | – | – | – | – | COC(=O)[C@H](C)NC1=CC(=O)c2ccccc2C1=O | – | – | –
500 (≈ 1830 µM) | 500 (≈ 1830 µM) | 500 (≈ 1830 µM) | 500 (≈ 1830 µM) | 500 (≈ 1830 µM) | 500 (≈ 1830 µM) | 500 (≈ 1830 µM) | 500 (≈ 1830 µM) | – | – | – | – | – | CC(C)[C@H](NC1=CC(=O)c2ccccc2C1=O)C(=O)O | – | – | –
500 (≈ 1610 µM) | 500 (≈ 1610 µM) | 250 (≈ 806 µM) | 62.5 (≈ 201 µM) | 500 (≈ 1610 µM) | 500 (≈ 1610 µM) | – | 500 (≈ 1610 µM) | – | – | – | – | – | O=C1C(c2ccccc2)=C(c2ccccc2)C(=O)c2ccccc21 | – | – | –
500 (≈ 1450 µM) | 500 (≈ 1450 µM) | 500 (≈ 1450 µM) | 500 (≈ 1450 µM) | 500 (≈ 1450 µM) | 500 (≈ 1450 µM) | – | – | – | – | – | – | – | COc1cc2ccc(C3=CC(=O)c4ccccc4C3=O)cc2cc1OC | – | – | –

Source: ChEMBL document CHEMBL3877289, “New family of antimicrobial agents derived from 1,4-naphthoquinone” (Eur J Med Chem, 2016)
